# Results as given in ChEMBL document CHEMBL4011654, “Mitochondria-Targeted Lupane Triterpenoid Derivatives and Their Selective Apoptosis-Inducing Anticancer Mechanisms” (J Med Chem, 2017).
# Calls of active or inactive are those of the source. The rule behind the calls is not given here.
# What was measured:
# [1] = Drug uptake in mitochondria of human K562 cells at 10 uM after 4 hrs by RP-HPLC analysis relative to betulin; format: ADME
# In short: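 K562 exposed to 10 μM compound or betulin for 4 h, washed, mitochondria isolated by kit, pellet extracted twice with dichloromethane/methanol (2:1). Residue assayed by RP-HPLC on C18: betulin in 100% acetonitrile, detection 220 nm; conjugate in 80% acetonitrile with 0.1% formic acid, detection 267 nm. Amounts normalised to protein; n = 3.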
# K562 [2] = test: Decrease in mitochondrial membrane potential in human K562 cells at 1 to 2 uM after 48 hrs by JC-1 staining based fluorescence microscopic analysis; format: functional, cell-based
# In short: (§1)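 K562 seeded at 4 × 10^5 cells/well, after 12 h treated 48 h. Cells washed in ice-cold PBS, loaded with JC-1 ([…]) at 37 °C for 15 min, rinsed, and analysed by flow cytometry (% cells with red aggregates) and fluorescence microscopy (red aggregates vs green monomers).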
# K562 [3] = test: Induction of mitochondrial membrane depolarization in human K562 cells assessed as cells with intact mitochondrial membrane potential at 4 uM after 48 hrs by JC-1 staining based flow cytometric analysis (reference value: 97.63 to 97.67%); format: functional
# K562 [4] = test: Induction of apoptosis in human K562 cells assessed as late apoptotic cells at 0.8 uM after 48 hrs by Annexin V-FITC/propidium iodide-staining based flow cytometric analysis (reference value: 2.25 to 2.67%); format: functional
# In short: (§2)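 K562 seeded at 4 × 10^5 cells/well, 12 h, then exposed 48 h. Cells washed in ice-cold PBS, suspended in binding buffer, stained with annexin V-FITC and PI for 15 min at room temperature in the dark, and read by flow cytometry within 1 h. Cells counted as early/late apoptotic as % of total; n = 3.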
# K562 [5] = test: Induction of apoptosis in human K562 cells assessed as viable cells at 0.4 uM after 48 hrs by Annexin V-FITC/propidium iodide-staining based flow cytometric analysis (reference value: 95.75 to 96.56%); format: functional; conditions: K562, 48 h, read-out: Activity; in short: as §2
# K562 [6] = test: Induction of apoptosis in human K562 cells assessed as caspase-3 activation at 4 uM after 48 hrs by Western blot analysis relative to control; format: functional
# In short: (§3)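 K562 treated 48 h, then lysed on ice for 30 min; cytosolic and mitochondrial fractions isolated by kit where needed, protein measured by BCA. 60 μg/lane run on SDS-PAGE, transferred to PVDF, blocked in 5% milk/TBST for 4 h. Probed for cytochrome c, caspase-9, caspase-3 (total/cleaved), PARP; alkaline phosphatase secondary.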
# HL-60 = test: Cytotoxicity against human HL60 cells assessed as cell growth inhibition after 48 hrs by MTT assay; format: functional, cell-based; conditions: HL-60, 48 h
# In short: (§4)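 Suspension cells seeded at 5000/well (HL-60 in IMDM, K562 in RPMI, both with 10% FBS) and treated. MTT then added for 4 h at 37 °C; plates centrifuged at 3000 rpm for 30 min, medium removed, DMSO added, OD570 read. IC50 taken as concentration giving 50% growth inhibition; triplicate.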
# K562 [7] = test: Induction of ROS generation in human K562 cells at 0.5 uM after 48 hrs by DCFH-DA probe based flow cytometric analysis relative to control; format: functional
# In short: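 K562 seeded at 4 × 10^5 cells/well, 12 h, then treated 48 h. Washed cells loaded with DCFH-DA in FBS-free medium at 37 °C for 30 min, rinsed, read by flow cytometry. ROSup was the positive control; mean ± SD, n = 3.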
# K562 [8] = test: Induction of mitochondrial membrane depolarization in human K562 cells assessed as cells with mitochondrial membrane potential loss at 2 uM after 48 hrs by JC-1 staining based flow cytometric analysis (reference value: 1.89 to 2.23%); format: functional
# K562 [9] = test: Antitumor activity against CM-Dil-labeled human K562 cells xenografted in wild-type zebrafish embryos assessed as tumor growth inhibition at 1 to 10 ug/ml measured after 48 hrs by confocal microscopic analysis; format: functional, cell-based
# In short: (§5)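 K562 cells labelled with CM-Dil, suspended in FBS-free medium at (1 × 107)/mL and microinjected into wild-type zebrafish embryos kept at 28 °C in embryonic medium. After 4 h, embryos with the same injection spot were pooled at 15−20 per well and exposed to compound; Taxol served as positive control. At 48 h, confocal imaging gave fluorescent area (migration) and fluorescence intensity (cell number); n = 15.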
# K562 [10] = test: Decrease in mitochondrial membrane potential in human K562 cells after 48 hrs by JC-1 staining based flow cytometry; format: functional, cell-based; in short: as §1
# K562 [11] = test: Induction of apoptosis in human K562 cells assessed as viable cells at 1.2 uM after 48 hrs by Annexin V-FITC/propidium iodide-staining based flow cytometric analysis (reference value: 95.75 to 96.56%); format: functional; conditions: K562, 48 h, read-out: Activity; in short: as §2
# K562 [12] = test: Induction of mitochondrial membrane depolarization in human K562 cells assessed as cells with intact mitochondrial membrane potential at 2 uM after 48 hrs by JC-1 staining based flow cytometric analysis (reference value: 97.63 to 97.67%); format: functional; in short: as §1
# K562 [13] = test: Induction of apoptosis in human K562 cells assessed as early apoptotic cells at 0.8 uM after 48 hrs by Annexin V-FITC/propidium iodide-staining based flow cytometric analysis (reference value: 0.92 to 1.45%); format: functional; in short: as §2
# K562 [14] = test: Induction of apoptosis in human K562 cells assessed as late apoptotic cells at 0.4 uM after 48 hrs by Annexin V-FITC/propidium iodide-staining based flow cytometric analysis (reference value: 2.25 to 2.67%); format: functional; in short: as §2
# K562 [15] = test: Induction of apoptosis in human K562 cells assessed as necrotic cells at 0.8 uM after 48 hrs by Annexin V-FITC/propidium iodide-staining based flow cytometric analysis (reference value: 0.13 to 0.27%); format: functional; in short: as §2
# K562 [16] = test: Induction of apoptosis in human K562 cells assessed as necrotic cells at 0.4 uM after 48 hrs by Annexin V-FITC/propidium iodide-staining based flow cytometric analysis (reference value: 0.13 to 0.27%); format: functional; in short: as §2
# K562 [17] = test: Antitumor activity against CM-Dil-labeled human K562 cells xenografted in wild-type zebrafish embryos assessed as reduction in cell migration at 1 to 2 ug/ml measured after 48 hrs by confocal microscopic analysis; format: functional, cell-based; in short: as §5
# HepG2 = test: Cytotoxicity against human HepG2 cells assessed as cell growth inhibition after 48 hrs by MTT assay; format: functional, cell-based; conditions: HepG2, 48 h
# In short: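 Adherent cells seeded at 5000/well, left 16−24 h, then exposed 48 h at 37 °C, 5% CO2 in RPMI with 10% FBS. Medium refreshed, MTT added for 4 h at 37 °C, medium removed, formazan dissolved in DMSO, OD570 read. IC50 taken as concentration inhibiting growth by 50%; triplicate.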
# K562 [18] = test: Induction of apoptosis in human K562 cells assessed as early apoptotic cells at 1.2 uM after 48 hrs by Annexin V-FITC/propidium iodide-staining based flow cytometric analysis (reference value: 0.92 to 1.45%); format: functional; in short: as §2
# K562 [19] = test: Induction of apoptosis in human K562 cells assessed as upregulation of cleaved PARP up to 4 uM after 48 hrs by Western blot analysis; format: functional, cell-based
# K562 [20] = test: Cytotoxicity against human K562 cells assessed as cell growth inhibition after 48 hrs by MTT assay; format: functional, cell-based; conditions: K562, 48 h; in short: as §4
# K562 [21] = test: Induction of apoptosis in human K562 cells assessed as caspase-9 activation at 4 uM after 48 hrs by Western blot analysis relative to control; format: functional; in short: as §3
compound,measurement,setting,value
C=C(C)[C@@H]1CC[C@]2(COC(=O)CCCC[P+](c3ccccc3)(c3ccccc3)c3ccccc3)CC[C@]3(C)[C@H](CC[C@@H]4[C@@]5(C)CC[C@H](O)C(C)(C)[C@@H]5CC[C@]43C)[C@@H]12.[Br-],fold change (FC),[1],3.4
same,Activity,K562 [2],Active
same,Activity,K562 [3],38.18%
same,Activity,K562 [4],20.57%
same,viability at 0.4 µM,K562 [5],88.1%
same,fold change (FC),K562 [6],2.1
same,IC50,HL-60,600 nM
same,Activity,K562 [7],50%
same,Activity,K562 [8],17.08%
same,TGI,K562 [9],Active
same,Activity,K562 [10],Dose-dependent effect
same,viability at 1.2 µM,K562 [11],45.3%
same,Activity,K562 [12],82.54%
same,Activity,K562 [13],12.51%
same,Activity,K562 [14],4.67%
same,Activity,K562 [15],3.7%
same,Activity,K562 [16],0.53%
same,Activity,K562 [17],Active
same,IC50,HepG2,1090 nM
same,Activity,K562 [18],12.03%
same,Activity,K562 [19],Active
same,IC50,K562 [20],570 nM
same,fold change (FC),K562 [21],1.5
